How the values were obtained:
[1] = target: T1, 5-hydroxytryptamine receptor 1A (Rattus norvegicus, UniProt P19327); experiment: Displacement of [3H]-8-OH-DPAT from 5-HT1A receptor in Sprague-Dawley albinus rat cerebral cortex membranes after 15 mins
T1 sequence (P19327 whole entry): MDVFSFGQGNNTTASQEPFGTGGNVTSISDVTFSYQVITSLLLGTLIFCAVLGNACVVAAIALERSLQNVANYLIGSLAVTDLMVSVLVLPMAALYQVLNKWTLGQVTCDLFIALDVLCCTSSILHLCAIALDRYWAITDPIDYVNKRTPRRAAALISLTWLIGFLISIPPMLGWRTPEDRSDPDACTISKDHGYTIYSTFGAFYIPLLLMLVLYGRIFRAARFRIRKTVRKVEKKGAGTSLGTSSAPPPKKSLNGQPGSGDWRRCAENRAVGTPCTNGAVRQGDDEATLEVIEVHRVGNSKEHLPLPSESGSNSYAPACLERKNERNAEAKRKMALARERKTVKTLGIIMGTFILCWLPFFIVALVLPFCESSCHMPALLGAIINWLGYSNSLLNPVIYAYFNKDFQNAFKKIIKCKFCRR

[2] = target: T2, 5-hydroxytryptamine receptor 3A (Rattus norvegicus, UniProt P35563); experiment: Displacement of [3H]-LY278584 from 5HT3 receptor in Sprague-Dawley albinus rat cerebral cortex membranes after 30 mins
T2 sequence (P35563 whole entry): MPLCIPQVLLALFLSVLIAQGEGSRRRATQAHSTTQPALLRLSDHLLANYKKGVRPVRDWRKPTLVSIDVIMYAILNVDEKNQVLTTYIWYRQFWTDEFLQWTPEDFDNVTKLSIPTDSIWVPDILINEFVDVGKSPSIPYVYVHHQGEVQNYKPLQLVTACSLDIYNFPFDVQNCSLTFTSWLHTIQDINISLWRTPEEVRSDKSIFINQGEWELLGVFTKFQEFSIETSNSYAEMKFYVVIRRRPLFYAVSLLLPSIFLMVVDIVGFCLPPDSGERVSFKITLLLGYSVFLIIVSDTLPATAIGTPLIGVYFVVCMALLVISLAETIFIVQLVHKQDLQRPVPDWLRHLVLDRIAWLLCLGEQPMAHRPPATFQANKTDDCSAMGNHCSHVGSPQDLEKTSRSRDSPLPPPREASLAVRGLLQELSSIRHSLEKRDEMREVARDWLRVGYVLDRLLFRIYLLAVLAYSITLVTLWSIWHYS

D(2) dopamine receptor = D(2) dopamine receptor (Rattus norvegicus, UniProt P61169); experiment: Displacement of [3H]spiperone from dopamine D2 receptor in Sprague-Dawley albinus rat striatal membranes after 15 mins
D(2) dopamine receptor, sequence (P61169 whole entry): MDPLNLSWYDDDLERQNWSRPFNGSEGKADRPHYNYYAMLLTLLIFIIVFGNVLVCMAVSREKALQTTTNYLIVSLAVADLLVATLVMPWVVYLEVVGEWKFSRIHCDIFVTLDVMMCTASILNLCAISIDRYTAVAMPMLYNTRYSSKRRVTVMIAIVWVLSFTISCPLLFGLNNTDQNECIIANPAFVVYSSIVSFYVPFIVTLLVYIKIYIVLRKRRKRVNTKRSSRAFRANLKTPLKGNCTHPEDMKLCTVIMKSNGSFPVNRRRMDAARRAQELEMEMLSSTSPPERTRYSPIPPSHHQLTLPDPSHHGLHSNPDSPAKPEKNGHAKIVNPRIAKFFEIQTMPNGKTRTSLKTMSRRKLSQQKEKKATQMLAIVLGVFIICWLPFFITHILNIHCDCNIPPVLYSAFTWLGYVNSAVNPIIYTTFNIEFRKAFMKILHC

[3] = target: 5-hydroxytryptamine receptor 2A (Rattus norvegicus, UniProt P14842); experiment: Displacement of [3H]ketanserin from 5HT2A receptor in Sprague-Dawley albinus rat frontal cortex membranes after 15 mins
5-hydroxytryptamine receptor 2A, sequence (P14842 whole entry): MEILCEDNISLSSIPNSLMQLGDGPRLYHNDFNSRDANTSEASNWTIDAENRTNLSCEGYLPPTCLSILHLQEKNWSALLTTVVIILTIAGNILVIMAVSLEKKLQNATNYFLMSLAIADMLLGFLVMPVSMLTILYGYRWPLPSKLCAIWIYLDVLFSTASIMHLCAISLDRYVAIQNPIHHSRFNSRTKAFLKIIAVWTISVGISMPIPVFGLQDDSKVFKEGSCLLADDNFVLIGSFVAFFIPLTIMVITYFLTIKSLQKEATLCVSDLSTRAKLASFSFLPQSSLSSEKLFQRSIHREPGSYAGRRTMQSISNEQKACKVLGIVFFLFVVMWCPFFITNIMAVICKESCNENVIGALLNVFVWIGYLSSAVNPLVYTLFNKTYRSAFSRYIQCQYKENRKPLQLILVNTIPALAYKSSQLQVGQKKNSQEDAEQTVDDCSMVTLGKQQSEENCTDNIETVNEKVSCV
In short: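 Rat frontal cortex membranes (male Sprague–Dawley, 180–200 g). Nonspecific binding was set with 1 μM cinanserin.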

[4] = target: 5-hydroxytryptamine receptor 4 (Rattus norvegicus, UniProt Q62758); experiment: Displacement of [3H]GR113808 from 5HT4 receptor in Sprague-Dawley albinus rat striatal membranes after 30 mins by scintillation counting
5-hydroxytryptamine receptor 4, sequence (Q62758 whole entry): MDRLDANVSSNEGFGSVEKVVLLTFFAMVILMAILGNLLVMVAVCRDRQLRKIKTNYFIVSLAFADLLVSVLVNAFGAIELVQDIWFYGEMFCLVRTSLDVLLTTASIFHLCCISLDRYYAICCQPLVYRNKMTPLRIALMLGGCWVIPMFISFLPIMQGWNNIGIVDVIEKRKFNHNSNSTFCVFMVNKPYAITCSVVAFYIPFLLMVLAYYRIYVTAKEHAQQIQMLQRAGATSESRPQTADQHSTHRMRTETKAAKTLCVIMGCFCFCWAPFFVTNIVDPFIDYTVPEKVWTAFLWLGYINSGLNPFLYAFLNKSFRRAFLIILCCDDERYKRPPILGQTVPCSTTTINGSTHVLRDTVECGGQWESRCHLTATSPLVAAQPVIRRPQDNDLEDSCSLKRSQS

[5] = target: 5-hydroxytryptamine receptor 7 (Rattus norvegicus, UniProt P32305); experiment: Displacement of [3H]-5-CT from 5HT7 receptor in Sprague-Dawley albinus rat hyphalamic membranes after 120 mins
5-hydroxytryptamine receptor 7, sequence (P32305 whole entry): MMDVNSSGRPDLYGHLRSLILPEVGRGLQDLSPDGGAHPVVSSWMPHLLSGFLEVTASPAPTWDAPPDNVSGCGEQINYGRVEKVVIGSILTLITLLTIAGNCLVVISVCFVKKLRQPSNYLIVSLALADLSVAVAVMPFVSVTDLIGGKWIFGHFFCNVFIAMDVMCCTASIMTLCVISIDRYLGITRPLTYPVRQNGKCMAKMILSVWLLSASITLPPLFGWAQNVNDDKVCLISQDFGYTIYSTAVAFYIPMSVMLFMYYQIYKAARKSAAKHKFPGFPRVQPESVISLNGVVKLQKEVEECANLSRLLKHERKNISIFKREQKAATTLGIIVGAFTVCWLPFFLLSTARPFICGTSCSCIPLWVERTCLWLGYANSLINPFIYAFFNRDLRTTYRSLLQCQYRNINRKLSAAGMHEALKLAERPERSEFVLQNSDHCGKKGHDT

O=c1n(CCCCNCc2ccccc2)c(O)c2n1CCC2
Ki [1]: > 1 µM

O=c1n(CCCCNCCc2ccc3ccccc3c2)c(O)c2n1CCC2
Ki [2]: > 1 µM
Ki (D(2) dopamine receptor): > 1 µM

O=c1n(CCCCCNCC2CCc3ccccc3O2)c(O)c2n1CCC2 (stereo not given)
Ki [3]: > 1 µM
Ki [2]: > 1 µM

O=c1n(CCCCNCc2ccc3ccccc3c2)c(O)c2n1CCC2
Ki [3]: > 1 µM

O=c1n(CCCCNCc2ccccn2)c(O)c2n1CCC2
Ki [1]: > 1 µM

O=c1n(CCCCNCCc2cccc3ccccc23)c(O)c2n1CCC2
Ki [3]: > 1 µM
Ki [4]: > 1 µM
Ki [2]: > 1 µM
Ki [1]: 0.028 µM
Ki [5]: > 1 µM
Ki (D(2) dopamine receptor): > 1 µM

O=c1n(CCCCNCCc2ccccc2)c(O)c2n1CCC2
Ki [1]: > 1 µM

O=c1scc(O)n1CCCCCCNCC1CCc2ccccc2O1 (stereo not given)
Ki [3]: > 1 µM

O=c1n(CCCCNCCc2ccco2)c(O)c2n1CCC2
Ki [1]: > 1 µM

O=c1n(C/C=C/CNCC2CCc3ccccc3O2)c(O)c2n1CCC2 (stereo not given)
Ki [3]: > 1 µM

O=c1n(CCCCNCc2cccs2)c(O)c2n1CCC2
Ki [1]: > 1 µM

O=c1n(Cc2cccc(CNCC3CCc4ccccc4O3)c2)c(O)c2n1CCC2 (stereo not given)
Ki [3]: > 1 µM
Ki [2]: > 1 µM

O=c1n(CCCCNCc2cccc3ccccc23)c(O)c2n1CCC2
Ki [1]: > 1 µM

O=c1scc(O)n1CCCCCNCC1CCc2ccccc2O1 (stereo not given)
Ki [3]: > 1 µM

O=c1n(Cc2ccc(CNCC3CCc4ccccc4O3)cc2)c(O)c2n1CCC2 (stereo not given)
Ki [3]: > 1 µM
Ki [2]: > 1 µM
Ki [1]: 0.028 µM

O=c1n(CCCNCC2CCc3ccccc3O2)c(O)c2n1CCC2 (stereo not given)
Ki [3]: > 1 µM
Ki [2]: > 1 µM

O=c1n(CCCCNCCc2cccs2)c(O)c2n1CCC2
Ki [1]: > 1 µM

O=c1scc(O)n1CCCCCCCCNCC1CCc2ccccc2O1 (stereo not given)
Ki [3]: > 1 µM

O=c1scc(O)n1CCCCNCC1CCc2ccccc2O1 (stereo not given)
Ki [3]: > 1 µM

O=c1n(CCCCNCc2ccco2)c(O)c2n1CCC2
Ki [1]: > 1 µM

O=c1n(CCCCNCCc2ccccn2)c(O)c2n1CCC2
Ki [1]: > 1 µM

O=c1n(CCCCCCNCC2CCc3ccccc3O2)c(O)c2n1CCC2 (stereo not given)
Ki [3]: > 1 µM
Ki [2]: > 1 µM

O=c1n(CCCCNCC2CCc3ccccc3O2)c(O)c2n1CSC2 (stereo not given)
Ki [3]: > 1 µM

O=c1n(CCCCNCC2CCc3ccccc3O2)c(O)c2n1CCCC2 (stereo not given)
Ki [3]: > 1 µM
Ki [2]: > 1 µM

O=c1n(CCCCNCc2ccc3ccccc3n2)c(O)c2n1CCC2
Ki [3]: > 1 µM
Ki [2]: > 1 µM

O=c1n(CC#CCNCC2CCc3ccccc3O2)c(O)c2n1CCC2 (stereo not given)
Ki [1]: > 1 µM

From BindingDB's records for doi:10.1021/jm2007886 (Universidad Complutense De Madrid, 2011)
